Compound activity deposited in PubChem by several laboratories.
Compounds with a hit are over-represented: about 6.1% of the library has one in this group of screens.
WT yeast gro inh: growth inhibition of WT yeast, mitochondrial fusion screen; mitochondrial fusion phenotypic screen, WT strain; 190,000 tested, 2.1% active; inhibition, % at 10 µM; AID 1362; in the data active means inhibition above about 58%; tested in S. cerevisiae
Yeast lifespan up: yeast lifespan extension; S. cerevisiae growth with nicotinamide, OD615; deaD strain in restrictive glucose medium; inhibition of the nicotinamide effect, % at 10 µM; 130,000 tested, 0.68% active;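 active means inhibition above a set limit, placed 3 SD over the median of all compounds, cut at about 26% in these data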;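 further: 0% = nicotinamide-treated wells and 100% = cells grown without nicotinamide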
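Test system – modified budding yeast, DeaD strain · Compound – single dose 10 µM compound, 0.25% DMSO · Times – culture preincubation 4 h, compound exposure 48 h, both 30 °C · Detection – optical density (absorbance) at 615 nm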
Yeast growth inh: chemicals that inhibit yeast BB579 growth in restrictive medium (lifespan-shortening candidates); 140,000 tested, 0.51% active; S. cerevisiae BB579 growth, OD615, 48 h; inhibition, % at 10 µM;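 active means inhibition above a set limit, 3 SD over the mean compound inhibition, cut at about 44% in these data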
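Test system: DeaD yeast strain BB579 / Buffer or medium: restrictive glucose-based CSMM-D medium / Doses: single 10 µM dose / Schedule: 4 h cell preincubation, 48 h compound exposure, 30 °C humidified / Technique: culture absorbance at 615 nm / Controls: amphotericin B positive control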
RAM inhibit: inhibitors of the yeast RAM network. S. cerevisiae dse1pr::URA3 reporter, 5-FOA growth OD615, 2 d; analog-sensitive cbk1-as2 kinase mutant strain. inhibition, % at 50 µM. 190,000 tested, 1.8% active. AID 868;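 active means inhibition above a set limit, 3 SD over mean compound inhibition, cut at about 8.4% in these data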;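 further: 0% = DMSO-only wells with no growth and 100% = 10 µM 1-NA-PP1 full growth; inhibition rescues growth on 5-FOA so higher OD means more RAM inhibition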
Measles CPE: protection of cells from measles virus; Measles virus-infected cells, CPE protection, absorbance; AID 841; protection (pct of control), % at 4 µM; 140,000 tested, 1.5% active; in the data active means protection mostly above about 24%, no sharp cut-off; inactive means mostly below about 26%
hDAT+cocaine: modulates human dopamine transporter uptake under cocaine; 110,000 tested, 1.3% active; B-score at 10 µM; AID 449768; LLC-PK1 hDAT cells, [14C]-dopamine uptake with cocaine IC80; actives deviate in either direction;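 active means Z score or B-score, a plate-position-corrected score, falls beyond the plate's 99.7% confidence bounds, in either direction; inactive means both scores lie inside the 99.7% bounds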;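 further: scored against the spread of the other compound wells on the same plate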
Target sequence (Q01959 whole entry, looked up): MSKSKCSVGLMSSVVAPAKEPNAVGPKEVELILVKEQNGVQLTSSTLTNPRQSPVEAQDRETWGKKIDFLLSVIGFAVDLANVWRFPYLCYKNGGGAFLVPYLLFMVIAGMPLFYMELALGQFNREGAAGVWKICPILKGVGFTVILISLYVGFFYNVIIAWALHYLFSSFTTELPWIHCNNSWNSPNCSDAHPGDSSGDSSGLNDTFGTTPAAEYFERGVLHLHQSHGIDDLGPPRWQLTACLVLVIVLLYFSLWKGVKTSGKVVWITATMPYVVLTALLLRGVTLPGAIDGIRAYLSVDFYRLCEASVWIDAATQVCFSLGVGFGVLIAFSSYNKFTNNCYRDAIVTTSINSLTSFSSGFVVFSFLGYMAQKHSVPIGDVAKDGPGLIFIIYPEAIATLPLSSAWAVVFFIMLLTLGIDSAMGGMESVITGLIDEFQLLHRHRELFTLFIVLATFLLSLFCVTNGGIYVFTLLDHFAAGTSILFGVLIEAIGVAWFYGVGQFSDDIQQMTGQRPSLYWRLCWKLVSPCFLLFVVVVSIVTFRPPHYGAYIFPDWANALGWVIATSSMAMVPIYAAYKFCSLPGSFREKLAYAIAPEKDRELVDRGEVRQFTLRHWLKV
The depositor's hits bear a star; / = no result shown.

SMILES	WT yeast gro inh	Yeast lifespan up	Yeast growth inh	RAM inhibit	Measles CPE	hDAT+cocaine
O=C(CCc1nnc(CCCCc2ccccc2)o1)NCCN1CCOC1=O	-1	/	/	1	/	/
NC(=O)c1ccsc1NC(=O)c1ccc(N2CCCC2=O)cc1	15	/	/	2	/	/
Cc1ccc(NC(=O)COC(=O)/C(=C/c2cccs2)c2cccs2)cc1S(=O)(=O)N(C)C	9	10	-59	8.9*	19	/
CCOC(=O)c1ccc2c(c1)n(CC)c(/C=C/N(C)c1ccccc1)[n+]2CC	58	7	-23	0	5	/
Cc1ccc(/C=C(\CCC(=O)O)c2nc3ccccc3s2)cc1[N+](=O)[O-]	-39	4	-38	10.0*	6	/
CC(C)(C)NC(=O)NC(=O)COC(=O)Cc1coc2ccc3ccccc3c12	70*	-2	-52	5	18	/
CC12C(=O)N(c3cccc4cccnc34)C(=O)C1C1C=CC2C1 (stereo not given)	0	-8	46*	1	6	-0.51
O=C(NC1CC1)C1CCCN1C(=O)NC1CCCCC1 (stereo not given)	4	/	/	1	/	/
Cc1cc(/C=N/n2cnnc2)c(C)n1-c1ccc(OCc2ccc(Cl)cc2Cl)cc1	80	-11	46*	0	3	-0.38
COc1ccc2c(c1)SCCC2=O	-3	-12	-10	3	34*	-1.4
COC(=O)CNC(=O)c1c(-c2c(Cl)cccc2Cl)noc1C	-3	-18	-4	4	41*	-0.48
COc1cccc(-c2csc(N3CCN(C(=O)Nc4ccc(Cl)cc4)CC3)n2)c1	67*	/	/	3	/	/
COc1ccccc1CNC(=O)CN1CCN(S(=O)(=O)c2cccs2)CC1	-4	/	/	1	/	/
Cc1ccc(S(=O)(=O)NCc2ccco2)cc1C	-5	-7	-5	0	43*	1.2
Cc1cc(N2CCCC2=O)cc(C)c1S(=O)(=O)NCCOc1ccc(C(C)(C)C)cc1	51	/	-16	8	5	-2.8*
Cc1cc(C)nc(NC(=O)c2c(-c3c(Cl)cccc3Cl)noc2C)n1	6	-5	-46	2	4	-2.9*
NNC(=O)c1sccc1OCc1ccc(Cl)cc1Cl	-1	/	/	0	/	/
COc1ccc(-c2ccc(SCC(=O)N3CCN(c4ccccc4)CC3)nn2)cc1	-21	/	/	3	/	/
O=C(Nc1ccccc1)c1ccc(S(=O)(=O)NCc2ccco2)cc1	0	-8	-33	2	12	-0.57
Cc1ccccc1N(C)S(=O)(=O)c1ccc2[nH]cc(C(=O)NCC3CCCO3)c(=O)c2c1 (stereo not given)	-1	-8	-111	2	21	-0.057
O=C(O)c1cccn1Cc1ccccc1F	-28	6	-1	0	44*	0.19
NC(=O)[C@H]1CC2(CC(c3cccc(NC(=O)CC(c4ccccc4)c4ccccc4)c3)=NO2)CN1C(=O)C(c1ccccc1)c1ccccc1 (stereo not given in full)	/	/	/	/	/	0.42
Cc1ccccc1C(=O)NNC(=O)c1cc(N)cc([N+](=O)[O-])c1	-9	-3	-19	2	3	/
C/C(=N\O)C(=O)NCCCNCCCN(C)C	-11	-9	3	1	49*	0.88
COc1cc2c(cc1OC)C(=O)CCS2	2	-1	-42	1	21	-0.47
SMILES	WT yeast gro inh	Yeast lifespan up	Yeast growth inh	RAM inhibit	Measles CPE	hDAT+cocaine
CC(C)CCn1c(CN2CCN(Cc3ccccc3)CC2)nc2c1c(=O)[nH]c(=O)n2C	-10	-10	-27	-2	41*	1.1
CC1CN(c2nnc(NC(=O)c3ccccc3)s2)CC(C)O1 (stereo not given)	-3	/	/	3	/	/
CCN(CC)C(=O)Cn1c(=O)n(-c2ccccc2)c(=O)n1CC(=O)N(CC)CC	-5	-4	-13	0	5	-9.6*
COc1nc(NCc2ccco2)nc(NC2CCCCC2)n1	17	/	-50	0	27	0.68
COc1ccc(/C=C2/C(=O)N(Cc3ccccc3)N=C2C)cc1	9	27*	-56	1	6	/
CCS(=O)(=O)N1CCC(c2nc(-c3ccc(C)cc3)no2)CC1	6	60*	2	0	6	/
O=C(NNc1ccc([N+](=O)[O-])cc1)C1CC1c1ccccc1 (stereo not given)	7	2	-52	2	23*	/
O=c1c2c3c(sc2nc(NCCO)n1Cc1ccco1)CCCCC3	22	-1	-16	6	/	/
O=C(CSc1nnc2c(Cl)cc(Cl)cn12)N1CCN(c2ccc(F)cc2)CC1	-17	-1	-5	2	4	/
N#Cc1c(Nc2ccccc2)sc(C(=O)c2ccc(F)cc2)c1N	-16	3	-28	11*	7	/
COC(=O)C1=C(C)N(Cc2ccco2)C(=O)/C1=C\c1ccc(N(C)C)cc1	5	7	-25	5	20	/
COc1cccc(/C=C/C(=O)OCC(=O)Nc2ccc(Cl)c(S(=O)(=O)N(C)C)c2)c1OC	18	/	/	5	/	/
CCCCOc1ccc(C2OC34CCCCC3C(C#N)(C#N)C2(C#N)C(=N)O4)cc1 (stereo not given)	-9	-4	2	0	3	-2.8
CC12C(=O)N(c3ccccc3C(=O)O)C(=O)C1C1C=CC2C1 (stereo not given)	4	1	-6	1	18	/
CC(=O)Nc1cccc(NC(=O)c2c(-c3c(Cl)cccc3Cl)noc2C)c1	-5	-23	-10	1	7	-0.84
CC(=O)Oc1ccccc1-c1nc(C)nc(N(C)C(C)=O)n1	9	-14	-57	-1	11	-2.8*
COc1cc2c(cc1NC(=O)c1cccc(F)c1)CCCC2	38	-6	-7	3	9	/
COc1cc(S(=O)(=O)NCCOC23CC4CC(CC(C4)C2)C3)c(OC)cc1Cl	15	-1	-8	5	6	/
COc1ccc(C2C3=C(CC(C)(C)CC3=O)Oc3ncn(Cc4ccccc4)c(=N)c32)cc1 (stereo not given)	97*	-9	-15	2	5	1.3
Cc1cccc2[nH]c(SCC(=O)N3CCOCC3)nc12	3	/	/	2	/	/
Cc1nc2c(F)c(F)c(C(F)(F)F)c(F)c2[nH]1	74	-16	57*	1	11	0.064
COc1cccc(OCCn2c(C)c(/C=N/n3cnnc3)c3ccccc32)c1	16	-3	-12	6	3	0.24
Cc1ccc2sc(N(CCCN(C)C)C(=O)c3ccc(Br)s3)nc2c1C	87*	/	/	1	/	/
Cc1ccc(-c2ccc(S(=O)(=O)NCc3ccco3)cc2)cc1	9	/	/	-1	/	/
Cc1ccc(-c2nnc3sc(C4COc5ccccc5O4)nn23)cc1 (stereo not given)	75*	-6	-54	4	7	0.61
COc1cccc(CN2CCNC(=O)C2CC(=O)NCCOc2cccnc2)c1 (stereo not given)	-7	/	/	1	/	/
COc1ccc([N+](=O)[O-])cc1NS(=O)(=O)c1ccc(Cl)c(C(=O)Nc2sc3c(c2C#N)CCCCC3)c1	-17	/	/	4	/	/
O=C(C1=C[C@@H](c2ccc(Br)cc2)C[C@@H](OCc2ccc(CO)cc2)O1)N1CCOCC1	10	/	/	9.2*	/	-0.029
CC(=O)NC1C(=O)N=C(SCC(=O)NC2CCCCC2)NC1=O (stereo not given)	-8	-3	48*	2	4	-1.2
